Source: ChEMBL document CHEMBL4321878, “Stereoselective Activity of 1-Propargyl-4-styrylpiperidine-like Analogues That Can Discriminate between Monoamine Oxidase Isoforms A and B” (J Med Chem, 2020)
The source made the active and inactive calls. The calls are words filed in the database; no cut-off is given here.

Key:
Mus musculus [1] = assay: Effect on spontaneous locomotor activity in Swiss mouse assessed as change in number of light beam crossings at 3 mg/kg, ip measured after 30 mins and monitored for 5 mins; format: ADME, organism-based; settings: in vivo
Mus musculus [2] = assay: Ex vivo inhibition of MAOA in Swiss mouse brain homogenates assessed as residual activity at 0.3 mg/kg, ip administered once daily for 10 days measured 30 mins post-last dose using 5-HT as substrate by amplex red reagent-based horseradish peroxidase-coupled fluorescence assay relative to control; format: functional
Mus musculus [3] = assay: Ex vivo inhibition of MAOA in Swiss mouse brain homogenates assessed as residual activity at 30 mg/kg, po administered via gavage measured after 90 mins using 5-HT as substrate by amplex red reagent-based horseradish peroxidase-coupled fluorescence assay relative to control; format: functional
Mus musculus [4] = assay: Ex vivo inhibition of MAOA/MAOB in Swiss mouse brain homogenates assessed as residual activity at 60 mg/kg, ip measured after 30 mins using p-tyramine as substrate by amplex red reagent-based horseradish peroxidase-coupled fluorescence assay relative to control; format: functional
Procedure, shortened: (§1)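 Male Swiss mice (n = 3 per group) received 60 mg/kg ip in 0.9% saline, or saline alone, 30 min before brain homogenate preparation. […] Residual activity reported as mean ± SD, n = 1 in triplicate.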

SH-SY5Y [5] = assay: Cytotoxicity against human SH-SY5Y cells assessed as reduction in cell viability at 5 to 10 uM measured after 24 hrs by MTS assay; format: cell-based
Procedure, shortened: (§2)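 SH-SY5Y human neuroblastoma cells grown in Advanced DMEM with 10% FBS at 37 °C, 5% CO2, and switched to serum-depleted medium before treatment. Compounds (20 mM DMSO stocks) were applied at 5, 10 or 50 μM for 24 h. Viability read by MTS assay.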

[6] = Toxicity in Swiss mouse assessed as change in body weight at 0.3 mg/kg, ip administered once daily for 10 days measured during compound dosing; format: organism-based; settings: in vivo, 240 h
Mus musculus [7] = assay: Antianxiety activity in Swiss mouse at 0.3 mg/kg, ip […] and monitored for 5 mins by elevated plus maze test; format: functional, organism-based
Mus musculus [8] = assay: Ex vivo inhibition of MAOA in Swiss mouse brain homogenates assessed as residual activity at 0.3 mg/kg, ip measured after 30 mins using 5-HT as substrate by amplex red reagent-based horseradish peroxidase-coupled fluorescence assay relative to control; format: functional
Mus musculus [9] = assay: Antianxiety activity in Swiss mouse assessed as increase in open arm entries at 3 mg/kg, ip measured after 30 mins and monitored for 5 mins by elevated plus maze test relative to control; format: functional
Mus musculus [10] = assay: Effect on spontaneous locomotor activity in Swiss mouse assessed as change in number of light beam crossings at 0.3 mg/kg, ip administered […] and monitored for 5 mins; format: ADME, organism-based; settings: in vivo
[11] = Thermodynamic solubility of the compound in pH 7.4 phosphate buffered saline assessed per […] at 7 to 9 mg incubated for 24 hrs under shaking condition by HPLC analysis; format: physicochemical; settings: in vitro, pH 7.4, 24 h
[12] = Photoisomerization of the compound in D2O incubated for 7 days under sunlight by NMR analysis
Mus musculus [13] = assay: Antidepressant-like activity in Swiss mouse assessed as reduction in immobility time at 1 to 30 mg/kg, ip administered as single dose for 30 mins prior to testing measured for last 4 mins of 6 mins test by tail suspension test; format: functional, organism-based
[14] = Cytotoxicity against human SH-SY5Y cells assessed as cell viability at 50 uM measured after 24 hrs by MTS assay relative to control; format: cell-based; settings: read-out: Activity; procedure, shortened: as §2
[15] = Apparent permeability across absorptive direction in Sprague-Dawley rat ileum at 50 uM measured after 20 mins LC-MS/MS analysis; format: ADME, tissue-based
[16] = Apparent permeability across eliminatory direction in Sprague-Dawley rat ileum at 50 uM measured after 20 mins LC-MS/MS analysis; format: ADME, tissue-based
Mus musculus [17] = assay: Antianxiety activity in Swiss mouse assessed as increase in time spent in open arm entries at 3 mg/kg, ip measured after 30 mins and monitored for 5 mins by elevated plus maze test relative to control; format: functional
Mus musculus [18] = assay: Ex vivo inhibition of MAOA in ip dosed Swiss mouse brain homogenates measured after 30 mins using 5-HT as substrate by amplex red reagent-based horseradish peroxidase-coupled fluorescence assay; format: functional
[19] = target: T1, Amine oxidase [flavin-containing] A (Mus musculus, UniProt Q64133); assay: Inhibition of MAOA in Swiss mouse brain homogenates assessed as residual activity at 50 uM using 5-HT as substrate preincubated for 10 mins followed by substrate addition by amplex red reagent-based horseradish peroxidase-coupled fluorescence assay relative to control; format: tissue-based; settings: read-out: Activity
T1 sequence (Q64133 whole entry): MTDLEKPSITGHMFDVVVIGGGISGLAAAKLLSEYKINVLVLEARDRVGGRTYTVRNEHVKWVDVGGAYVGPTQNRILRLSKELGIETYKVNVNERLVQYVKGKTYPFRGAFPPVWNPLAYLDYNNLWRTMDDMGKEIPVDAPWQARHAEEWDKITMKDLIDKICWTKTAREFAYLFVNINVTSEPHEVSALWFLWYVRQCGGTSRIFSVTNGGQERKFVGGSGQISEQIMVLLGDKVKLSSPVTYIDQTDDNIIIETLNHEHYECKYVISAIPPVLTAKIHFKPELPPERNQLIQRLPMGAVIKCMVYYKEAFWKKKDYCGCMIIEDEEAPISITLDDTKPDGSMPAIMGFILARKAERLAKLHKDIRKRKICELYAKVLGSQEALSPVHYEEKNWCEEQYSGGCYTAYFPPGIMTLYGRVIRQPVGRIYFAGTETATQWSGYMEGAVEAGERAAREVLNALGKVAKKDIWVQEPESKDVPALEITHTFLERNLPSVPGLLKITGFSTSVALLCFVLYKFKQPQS

Mus musculus [20] = assay: Ex vivo inhibition of MAOA in Swiss mouse brain homogenates assessed as residual activity at 60 mg/kg, ip measured after 30 mins using 5-HT as substrate by amplex red reagent-based horseradish peroxidase-coupled fluorescence assay relative to control; format: functional; procedure, shortened: as §1
[21] = Chemical stability of the compound in D2O measured incubated for >1 year at room temperature under dark condition by NMR analysis; format: physicochemical
[22] = Toxicity in Swiss mouse assessed as change in behavior at 0.3 mg/kg, ip administered once daily for 10 days measured during compound dosing; format: organism-based; settings: in vivo, 240 h
Mus musculus [23] = assay: Antidepressant-like activity in Swiss mouse assessed as reduction in immobility time at 0.3 mg/kg, ip administered once daily for 10 days measured for last 4 mins of 6 mins test at 30 mins post-last dose test by tail suspension test; format: functional, organism-based
Procedure, shortened: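 Male Swiss mice injected ip daily with 0.3 mg/kg in 0.9% saline for 10 days (n = 10; saline controls n = 8). Tail suspension test on day 10, 30 min after the injection. Immobility time reported as mean ± SEM and compared by unpaired t-test.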

SH-SY5Y [24] = assay: Neuroprotective activity against 6-OHDA-induced toxicity in human SH-SY5Y cells assessed as reduction in propidium iodide positive cells at 5 uM pretreated for 30 mins followed by 6-OHDA challenge and measured after 24 hrs by propidium iodide staining-based flow cytometric analysis relative to 6-OHDA; format: functional
Procedure, shortened: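 SH-SY5Y cells were grown in Advanced DMEM with 10% FBS at 37 °C, 5% CO2 to 80% confluence, then switched to serum-depleted medium. Compound (5 μM, from a 20 mM DMSO stock) was added 30 min before 6-OHDA (100 μM). After 24 h, PI staining was read by flow cytometry. Runs were n ≥ 2, each in duplicate, with one-way ANOVA and Bonferroni.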

[25] = Apparent permeability in Sprague-Dawley rat ileum at 50 uM measured after 20 mins LC-MS/MS analysis; format: ADME, tissue-based
SH-SY5Y [26] = assay: Neuroprotective activity against 6-OHDA-induced toxicity in human SH-SY5Y cells assessed as LDH release at 5 uM pretreated for 30 mins followed by 6-OHDA challenge and measured after 24 hrs by cytotox-onetm homogeneous membrane integrity assay (reference value: 135%); format: functional
Mus musculus [27] = assay: Antianxiety activity in Swiss mouse assessed as proportion of time spent in centre at 10 mg/kg, ip measured after 30 mins and monitored for 5 mins by elevated plus maze test relative to control; format: functional
Procedure, shortened: (§3)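 Adult male Swiss mice (25–30 g), given hydrochloride salts in 0.9% saline ip 30 min before the elevated plus maze; control mice received saline, with diazepam 1 mg/kg ip as reference. Scored arm entries, open-arm parameters and time in centre. Mice were used once, randomly assigned, and scored by blinded observers between 10:00 and 14:00 h.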

Mus musculus [28] = assay: Antianxiety activity in Swiss mouse assessed as number of total arm entries at 10 mg/kg, ip measured after 30 mins and monitored for 5 mins by elevated plus maze test; format: functional; procedure, shortened: as §3
Mus musculus [29] = assay: Antidepressant-like activity in Swiss mouse assessed as reduction in immobility time at 3 to 10 mg/kg, ip administered as single dose for 30 mins prior to testing measured for last 4 mins of 6 mins test by tail suspension test; format: functional, organism-based
Mus musculus [30] = assay: Effect on spontaneous locomotor activity in Swiss mouse assessed as change in number of light beam crossings at 10 mg/kg, ip measured after 30 mins and monitored for 5 mins; format: ADME, organism-based; settings: in vivo
[31] = target: T2, Amine oxidase [flavin-containing] A (Homo sapiens, UniProt P21397); assay: Irreversible inhibition of recombinant human MAOA expressed in Pichia pastoris at 100 uM measured immediately by UV-vis spectrophotometric analysis relative to control
T2 sequence (P21397 whole entry): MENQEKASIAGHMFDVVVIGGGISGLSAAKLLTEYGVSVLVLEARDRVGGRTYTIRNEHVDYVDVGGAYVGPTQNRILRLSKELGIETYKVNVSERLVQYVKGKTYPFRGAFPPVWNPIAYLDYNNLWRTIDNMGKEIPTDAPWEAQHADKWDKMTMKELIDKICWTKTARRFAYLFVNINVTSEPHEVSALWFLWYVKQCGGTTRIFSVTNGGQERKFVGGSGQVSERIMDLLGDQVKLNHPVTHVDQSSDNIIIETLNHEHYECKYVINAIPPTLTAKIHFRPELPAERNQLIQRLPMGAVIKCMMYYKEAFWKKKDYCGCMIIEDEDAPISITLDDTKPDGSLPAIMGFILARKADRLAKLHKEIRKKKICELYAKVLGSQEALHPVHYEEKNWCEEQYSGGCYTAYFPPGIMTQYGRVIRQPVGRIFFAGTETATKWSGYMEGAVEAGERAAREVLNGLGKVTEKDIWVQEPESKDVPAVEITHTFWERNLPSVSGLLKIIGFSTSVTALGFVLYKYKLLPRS

Mus musculus [32] = assay: Reversal of haloperidol-induced catalepsy in Swiss mouse at 0.3 mg/kg, ip pretreated for 15 mins followed by haloperidol challenge and measured up to 90 mins; format: functional, organism-based
Mus musculus [33] = assay: Ex vivo inhibition of MAOB in ip dosed Swiss mouse brain homogenates measured after 30 mins using benzylamine as substrate by amplex red reagent-based horseradish peroxidase-coupled fluorescence assay; format: functional
Mus musculus [34] = assay: Antianxiety activity in Swiss mouse assessed as increase in time spent in open arm entries at 1 mg/kg, ip measured after 30 mins and monitored for 5 mins by elevated plus maze test relative to control; format: functional
Mus musculus [35] = assay: Antianxiety activity in Swiss mouse assessed as increase in open arm entries at 1 mg/kg, ip measured after 30 mins and monitored for 5 mins by elevated plus maze test relative to control; format: functional

C#CCN1CCC(/C=C\c2cccc(F)c2)CC1.Cl
Activity (Mus musculus [1]): Non-Toxic | Activity (Mus musculus [2]): 9.5% | Activity (Mus musculus [3]): 45.3% | Activity (Mus musculus [4]): 14.2% | Activity (SH-SY5Y [5]): Non-Toxic | Activity [6]: Non-Toxic | Activity (Mus musculus [7]): inactive | Activity (Mus musculus [8]): 67.8% | fold change (FC) (Mus musculus [9]): 2 | Activity (Mus musculus [10]): Non-Toxic | Therm solubility [11]: ≥ 34.4 mg/mL | Drug metabolism [12]: Metabolite not detected | Activity (Mus musculus [13]): inactive | viability at 24 h, 50 µM [14]: > 80% | Papp A→B at 20 min, 50 µM [15]: 10.8 ×10⁻⁶ cm/s | Papp at 20 min, 50 µM [16]: 35.4 ×10⁻⁶ cm/s | fold change (FC) (Mus musculus [17]): 2.1 | inhibition (Mus musculus [18]): Dose-dependent effect | ED50 (Mus musculus [18]; 0.5 h): 0.43 mg/kg | activity at 50 µM [19]: -1.3% | Activity (Mus musculus [20]): 1.6% | Stability [21]: Stable | Activity [22]: Non-Toxic | Activity (Mus musculus [23]): Active

C#CCN1CCC(/C=C/c2ccc(C(F)(F)F)cc2)CC1.Cl
fold change (FC) (SH-SY5Y [24]): 0.65 | Papp [25]: Impermeable | Activity (SH-SY5Y [5]): Non-Toxic | viability at 24 h, 50 µM [14]: > 80% | Activity (SH-SY5Y [26]): 87%

C#CCN1CCC(/C=C\c2ccc(F)cc2)CC1.Cl
Activity (SH-SY5Y [5]): Non-Toxic | Activity (Mus musculus [27]): 13.4% | Activity (Mus musculus [28]): 9.7 | viability at 24 h, 50 µM [14]: > 80% | Activity (Mus musculus [29]): Active | Activity (Mus musculus [30]): Toxic

C#CCN(C)CCCOc1ccc(Cl)cc1Cl [CLORGILINE]
inhibition at 100 µM [31]: 100%

C#CCN1CCC(CCc2ccc(C(F)(F)F)cc2)CC1
Activity (Mus musculus [32]): inactive | Drug metabolism [12]: Metabolite not detected | inhibition (Mus musculus [33]): Dose-dependent effect

CN1C(=O)CN=C(c2ccccc2)c2cc(Cl)ccc21 [DIAZEPAM]
fold change (FC) (Mus musculus [34]): 2.4 | fold change (FC) (Mus musculus [35]): 2.1
